Experimental data of several laboratories.
Protocols differ between the studies behind these lines.
Target: Homeodomain-interacting protein kinase 2 (HIPK2, Homo sapiens, UniProt Q9H2X6)
Read-out: enzyme activity
Action: inhibitor

SMILES | technique | tested at | remaining activity
Nc1nc(Nc2ccccc2)sc1C(=O)c1c(F)cccc1F |  | 10 µM | 16%
Cc1cnc(NC2CCOCC2)nc1-n1cnc(C(=O)NC(CN)c2cc(F)cc(Cl)c2)c1 (stereo not drawn) | radiometric | 1 µM | 92%
CCCOc1ccc(OC)c(F)c1C(=O)c1ccc(C(=O)N[C@@H]2CNC[C@H]2NC(=O)c2ccc3[nH]ncc3c2)cc1 |  | 10 µM | 94%
O=C(O)c1ccc2c(c1)nc(Nc1ccc(F)c(Cl)c1)c1ccncc12 | radiometric | 1 µM | 1%
O=C(Nc1cnn(-c2csc(C(=O)NC3COC3)c2)c1)Nc1ccccc1Cl |  | 5 µM | 102%
Cn1c(=O)n(-c2ccc(C(C)(C)C#N)cc2)c2c3cc(-c4cnc5ccccc5c4)ccc3ncc21 |  | 10 µM | 101%
O=C(O)c1ccc2c(c1)nc(Nc1ccc(Cl)cc1)c1ncncc12 | radiometric | 1 µM | -2%
FC(F)c1nc2ccccc2n1-c1nc(N2CCOCC2)nc(N2CCOCC2)n1 |  | 10 µM | 63%
O=C(O)c1ccc2c(c1)nc(Nc1ccccc1)c1ncncc12 | radiometric | 1 µM | 2%
CC(C)(C)c1nc(-c2cccc(NS(=O)(=O)c3c(F)cccc3F)c2F)c(-c2ccnc(N)n2)s1 | radiometric | 1 µM | 80%
O=C(O)c1ccc2c(c1)nc(Nc1ccc(Cl)cc1)c1ccncc12 | radiometric | 1 µM | -1%
CCN(CC)c1ccc(C2=NNC(=O)CC2C)cc1[N+](=O)[O-] (stereo not drawn) |  | 10 µM | 106%
